Experiments:
[1] = molecular target: Inosine-5'-monophosphate dehydrogenase 2 (Homo sapiens, UniProt P12268); assay: Inhibition of human Inosine-5'-monophosphate dehydrogenase 2
[2] = test system: CCRF-CEM; assay: Inhibitory activity against human T-lymphoblast CEM cell line using T cell proliferation assay; format: functional, cell-based
In short: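 Human T-lymphoblast CEM cells were grown in RPMI 1640 with 10% heat-inactivated FBS and penicillin/streptomycin, then seeded at 3000 cells/well in 0.5% DMSO. Compounds were tested in triplicate from a 10 uM final top concentration in 3-fold serial dilutions. Cells were kept 72 h in humidified 5% CO2.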

COC[C@@H]1CCCN1c1nc(Nc2ccc(-c3cnco3)c(OC)c2)nc(-c2ccccc2)n1
IC50 [1]: 290 nM | IC50 [2]: > 1000 nM

COc1cc(Nc2nc(NCC(=O)O)nc(-c3ccccc3)n2)ccc1-c1cnco1
IC50 [1]: 250 nM | IC50 [2]: > 1000 nM

COc1cc(Nc2nc(O)nc(-c3ccccc3)n2)ccc1-c1cnco1
IC50 [1]: 18 nM | IC50 [2]: 5900 nM

CNc1nc(Nc2ccc(-c3cnco3)c(OC)c2)nc(N2CCC[C@@H]2CO)n1
IC50 [1]: 720 nM | IC50 [2]: > 1000 nM

COc1nc(Nc2ccc(-c3cnco3)c(OC)c2)nc(-c2ccccc2)n1
IC50 [1]: 41 nM | IC50 [2]: > 1000 nM

COc1cc(Nc2nc(-c3ccccc3)nc(N3CCN(C=O)CC3)n2)ccc1-c1cnco1
IC50 [1]: 160 nM | IC50 [2]: > 1000 nM

COc1cc(Nc2nc(-c3ccccc3)nc(N3CCC[C@@H]3CO)n2)ccc1-c1cnco1
IC50 [1]: 78 nM | IC50 [2]: > 1000 nM

CNc1nc(NC)nc(Nc2ccc(-c3cnco3)c(OC)c2)n1
IC50 [1]: 620 nM | IC50 [2]: > 1000 nM

COc1cc(Nc2nc(-c3ccccc3)nc(N(C)C)n2)ccc1-c1cnco1
IC50 [1]: 270 nM | IC50 [2]: > 1000 nM

CNc1nc(Nc2ccc(-c3cnco3)c(OC)c2)nc(-c2ccc(C)cc2)n1
IC50 [1]: 170 nM | IC50 [2]: > 1000 nM

COc1cc(Nc2nc(NCCc3cccnc3)nc(-c3ccccc3)n2)ccc1-c1cnco1
IC50 [1]: 58 nM | IC50 [2]: 2400 nM

CNc1nc(Nc2ccc(-c3cnco3)c(OC)c2)nc(N2CCC[C@H]2COC)n1
IC50 [1]: 390 nM | IC50 [2]: > 1000 nM

CNc1nc(Nc2ccc(-c3cnco3)c(OC)c2)nc(-c2ccccc2)n1
IC50 [1]: 76 nM | IC50 [2]: > 1000 nM

CNc1nc(Nc2ccc(-c3cnco3)c(OC)c2)nc(-c2ccco2)n1
IC50 [1]: 57 nM | IC50 [2]: > 1000 nM

CNc1nc(Nc2ccc(-c3cnco3)c(OC)c2)nc(-c2ccccc2C)n1
IC50 [1]: 310 nM | IC50 [2]: > 1000 nM

COc1cc(Nc2nc(NCCc3ccccc3)nc(-c3ccccc3)n2)ccc1-c1cnco1
IC50 [1]: > 1000 nM | IC50 [2]: > 1000 nM

COc1cc(Nc2nc(-c3ccccc3)nc(N3CCN(C)CC3)n2)ccc1-c1cnco1
IC50 [1]: 330 nM | IC50 [2]: > 1000 nM

CNc1nc(Nc2ccc(-c3cnco3)c(OC)c2)nc(-c2cccc(C)c2)n1
IC50 [1]: 130 nM | IC50 [2]: > 1000 nM

CNc1nc(Nc2ccc(-c3cnco3)c(OC)c2)nc(N2CCOCC2)n1
IC50 [1]: 160 nM | IC50 [2]: > 1000 nM

COc1cc(Nc2nc(-c3ccccc3)nc(N3CCOCC3)n2)ccc1-c1cnco1
IC50 [1]: 190 nM | IC50 [2]: > 1000 nM

COc1c(C)c2c(c(O)c1C/C=C(\C)CCC(=O)O)C(=O)OC2 [MYCOPHENOLIC ACID]
IC50 [2]: 390 nM

COc1cc(Nc2nc(OCc3ccccc3)nc(-c3ccccc3)n2)ccc1-c1cnco1
IC50 [1]: 32 nM | IC50 [2]: > 1000 nM

COc1cc(Nc2nc(N)nc(-c3ccccc3)n2)ccc1-c1cnco1
IC50 [1]: 54 nM | IC50 [2]: > 1000 nM

COc1cc(Nc2nc(-c3ccccc3)nc(N3CCC[C@H]3CO)n2)ccc1-c1cnco1
IC50 [1]: 72 nM | IC50 [2]: > 1000 nM

COc1cc(Nc2nc(N)n(-c3ccccc3)n2)ccc1-c1cnco1
IC50 [2]: > 1000 nM

COc1cc(Nc2nc(NCCC(=O)O)nc(-c3ccccc3)n2)ccc1-c1cnco1
IC50 [1]: 130 nM | IC50 [2]: > 1000 nM

COc1cc(Nc2nncc(-c3ccccc3)n2)ccc1-c1cnco1
IC50 [1]: 45 nM | IC50 [2]: 3500 nM

CNc1nc(Nc2ccc(-c3cnco3)c(OC)c2)nc(N2CCC[C@H]2CO)n1
IC50 [1]: 130 nM | IC50 [2]: > 1000 nM

COc1cc(Nc2nc(NCCCC(=O)O)nc(-c3ccccc3)n2)ccc1-c1cnco1
IC50 [1]: 78 nM | IC50 [2]: > 1000 nM

COc1cc(Nc2nc(NCc3ccccc3)nc(-c3ccccc3)n2)ccc1-c1cnco1
IC50 [1]: 410 nM | IC50 [2]: > 1000 nM
